An excerpt weighted towards active compounds, which were near 2.1% of everything screened.
CXCR6 block: inhibitors of human CXCR6 receptor. CHO-K1 PathHunter CXCR6 beta-arrestin, luminescence. AID 602244. inhibition, % at 20 µM. 0.36% of 360,000 active. O00574; in the data active = inhibition above about 34%, passing the limit was not always enough;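 note: antagonist mode with CXCL16 agonist at 10 nM final; 0% = 10 nM CXCL16 with DMSO and 100% = unstimulated wells without agonist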
APJ antagonist: blocks the human apelin receptor APJ; P35414; CHO-K1 APJ beta-arrestin complementation, luminescence; inhibition, % at 20 µM; 0.32% of 330,000 active;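 active = inhibition above about 40% at 20 µM, limit read from the data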;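 note: cells challenged with 10 nM apelin-13 agonist together with compound; plate controls were apelin-13 plus DMSO wells for no effect and DMSO wells lacking apelin-13 for full effect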
EBI2 block: antagonists of human EBI2 receptor | AID 651636 | P32249 | inhibition, % at 5 µM | EBI2 beta-arrestin recruitment, luminescence, 7a,25-OHC stimulated | 0.81% of 360,000 active; in the data active = inhibition above about 38%;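 note: enzyme fragment complementation signal reports receptor beta-arrestin coupling in cells; 0% = agonist plus DMSO wells and 100% = wells without agonist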
Target sequence (P32249 whole entry, looked up, the tested form may be a part): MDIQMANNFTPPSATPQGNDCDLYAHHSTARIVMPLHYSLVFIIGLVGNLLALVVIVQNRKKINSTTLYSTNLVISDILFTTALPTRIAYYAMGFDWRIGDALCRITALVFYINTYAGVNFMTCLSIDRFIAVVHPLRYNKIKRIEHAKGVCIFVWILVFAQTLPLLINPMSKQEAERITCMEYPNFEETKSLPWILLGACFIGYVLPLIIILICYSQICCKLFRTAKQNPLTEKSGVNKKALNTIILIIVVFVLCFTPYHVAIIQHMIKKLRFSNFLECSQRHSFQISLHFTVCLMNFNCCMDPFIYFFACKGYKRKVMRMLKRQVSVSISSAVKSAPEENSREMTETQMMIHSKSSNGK
HTR2A ag: agonists of mouse serotonin 5-HT2A receptor (HTR2A) | P35363 | activation, % at 7.6 µM | CHO-K1 mHTR2A beta-arrestin complementation, luminescence; percent of 30 µM serotonin response | 0.66% of 360,000 active;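 active = activation above a run cutoff, the mean activation of all tested compounds plus 3 SD, cut at about 14% in these data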;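 note: 0% = plate median of compound wells and 100% = 30 µM serotonin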
APJ agonist: agonists of human APJ apelin receptor; CHO-K1 APJ PathHunter beta-arrestin, luminescence; 0% DMSO wells, 100% apelin; AID 2520; 0.11% of 330,000 active; activation, % at 20 µM;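 active = activation more than six SD over the plate average, tested at 20 µM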;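 note: 0% = DMSO alone and 100% = apelin-13 at 10 nM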
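Incubation: overnight seeding, 90 min compound at 25 °C, 1 h detection; test system: PathHunter CHO-K1 APJ (AGTRL-1) beta-arrestin reporter cells; amount: 1000 cells/well; doses: one dose, 20 µM compound, 1% DMSO; measured by: beta-gal luminescence; measure: agonist-driven arrestin binding to APJ; benchmarks: negative DMSO alone, positive Apelin-13 at 10 nM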
CCR6 antag: blocks CCL20-driven beta-arrestin recruitment at human CCR6 | CHO-K1 CCR6 PathHunter beta-arrestin, luminescence, CCL20-stimulated | inhibition, % at 20 µM | P51684 | 0.49% of 340,000 active;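 active = compounds whose inhibition of the agonist-driven luminescence signal at 20 µM reaches about 50%, limit read from the data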;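 note: cells stimulated with CCL20 at 14 nM final; plate controls were DMSO with CCL20 for no effect and DMSO without agonist for full effect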
OPRM1 ag: activates human mu opioid receptor in HTR2A counterscreen | shares compounds with HTR2A ag | U2OS OPRM1 beta-arrestin PathHunter, luminescence; DMSO 0%, DAMGO 9.3 µM 100% | activation, % at 9.3 µM | 5.3% of 2,300 active | AID 624380;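 active = mean activation above the mean of DMSO-only wells plus 3 SD, cut at about 0.5% in these data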
m5-HT2A ag conf: confirmation of mouse HTR2A serotonin receptor agonists; shares compounds with HTR2A ag; CHO-K1 PathHunter beta-arrestin recruitment, luminescence; DMSO 0%, 30 µM serotonin 100%; activation, % at 7.6 µM; 19% of 2,300 active;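 active = mean activation across triplicates above the hit threshold derived in the original primary screen, cut at about 15% in these data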
* marks the source's active call; other numbers are inactive results.

Screening COc1cc(N=Nc2ccccc2C(=O)O)ccc1O returned CXCR6 block 17, APJ antagonist 9, EBI2 block -11, HTR2A ag 1, APJ agonist -5 and CCR6 antag 23.
`CC1(C(=O)Nc2cccc3ncccc23)CCN1C(=O)CCc1ccccc1` (configuration not stated) gave CXCR6 block -4, EBI2 block 10 and HTR2A ag -1.
For CS(=O)(=O)c1ccc(C(=O)N2CCN(S(=O)(=O)c3ccc(C4CCCCC4)cc3)CC2)cc1 the results were CXCR6 block -2, EBI2 block 2, HTR2A ag 0 and CCR6 antag 27.
CN1CCN(NC(=O)Nc2ccc(F)cc2)CC1 was read as CXCR6 block 5, APJ antagonist 23, EBI2 block 1, HTR2A ag 15*, APJ agonist -1, CCR6 antag -15, OPRM1 ag -1 and m5-HT2A ag conf -2.
`COc1cc2c(=O)n(CCC(=O)NCC3CCCO3)c(=O)n(CC(=O)Nc3ccccc3C)c2cc1OC` (configuration not stated) gave CXCR6 block -10, APJ antagonist 16, EBI2 block 4, HTR2A ag 8, APJ agonist -2 and CCR6 antag -9.
CCC(=O)Nc1nnc(SCc2cccc(F)c2)s1 was read as CXCR6 block 8, APJ antagonist 0, EBI2 block -3, HTR2A ag 21*, APJ agonist -4, CCR6 antag 12, OPRM1 ag -1 and m5-HT2A ag conf -5.
Screening O=C(NCCCN1CCN(c2cccc(Cl)c2)CC1)c1cccc(N2CCCC2=O)c1 returned CXCR6 block -8, APJ antagonist 1, EBI2 block -2, HTR2A ag 17*, APJ agonist 0, CCR6 antag 19, OPRM1 ag -1 and m5-HT2A ag conf 4.
O=c1cc(-c2ccccc2)nc2c(Cl)cc(Cl)cn12 was read as CXCR6 block 27, EBI2 block 30 and HTR2A ag -2.
`O=C(Nc1ccc(Cl)cc1)N1CCCC1` gave CXCR6 block 5, APJ antagonist 6, EBI2 block 6, HTR2A ag 5, APJ agonist 3 and CCR6 antag 1.
`COC(=O)[C@@]1(Cc2ccc(OC)cc2)[C@H]2c3cc(C(=O)N4CCCC4)n(CCc4c[nH]c5ccccc45)c3C[C@H]2CN1C(=O)c1ccccc1` gave CXCR6 block 3, EBI2 block 38 and HTR2A ag 4.
O=C(CBr)N1CCc2ccccc2C(c2ccccc2)C1 (configuration not stated) was read as CXCR6 block 6, APJ antagonist 10, EBI2 block -7, HTR2A ag 1, APJ agonist 2 and CCR6 antag 5.
CNC(=O)C1CCN(S(=O)(=O)c2c(C)noc2/C=C/c2ccc(OC)cc2)CC1 was read as CXCR6 block -9, APJ antagonist -8, EBI2 block -3, HTR2A ag 20*, APJ agonist 0, CCR6 antag -4, OPRM1 ag 0 and m5-HT2A ag conf -4.
Screening COC1=C/C(=C/c2c(O)c(C#N)c3ccccn23)C=CC1=O returned CXCR6 block 32, APJ antagonist 33, EBI2 block -11, HTR2A ag 20*, APJ agonist -4, CCR6 antag 56*, OPRM1 ag -1 and m5-HT2A ag conf -7.
O=S(=O)(c1ccc2nnn(O)c2c1)N1CCCCC1 was read as CXCR6 block -1, APJ antagonist 15, EBI2 block 4, HTR2A ag 20*, APJ agonist -3, CCR6 antag -3, OPRM1 ag -1 and m5-HT2A ag conf -5.
O=C(COC(=O)c1ccc(NC(=O)C2CC=CCC2C(=O)O)cc1)c1ccccc1 (configuration not stated) was read as CXCR6 block -12, APJ antagonist -18, EBI2 block -2, HTR2A ag 3, APJ agonist 0 and CCR6 antag 1.
`CCC(C)N(C(=O)COC(=O)CSc1ccc(C)c(C)c1)C1CCS(=O)(=O)C1` (configuration not stated) gave CXCR6 block -7, APJ antagonist 18, EBI2 block -8, HTR2A ag 15*, APJ agonist -2, CCR6 antag 0, OPRM1 ag 0 and m5-HT2A ag conf 0.
CC(C)Cn1cnc2c1c(=O)[nH]c(=O)n2Cc1ccccc1 was read as CXCR6 block -4, APJ antagonist 17, EBI2 block 3, HTR2A ag -3, APJ agonist -2 and CCR6 antag 4.
For CCCC(=O)N1CC2(C)CN(C(=O)CCC)CC(CCC)(C1)C2=O the results were CXCR6 block 2, APJ antagonist 20, EBI2 block -9, HTR2A ag 16*, APJ agonist 1, CCR6 antag 8, OPRM1 ag -1 and m5-HT2A ag conf -4.
Screening Cc1cc(=O)[nH]c2nnc(-c3ccc(Cl)cc3)n12 returned CXCR6 block -11, APJ antagonist 10, EBI2 block 5, HTR2A ag 8, APJ agonist -3 and CCR6 antag -6.
C=CC[C@@H](CC(=O)N(CCO)Cc1ccccc1)C(=O)NC[C@@H](OC(=O)[C@@H](CC=C)Cc1ccc(F)cc1)c1ccccc1 was read as CXCR6 block 23, APJ antagonist -3, EBI2 block 20, HTR2A ag 3, APJ agonist -4 and CCR6 antag 14.
`O=C(c1ccc2c(c1)OCCO2)C1CCN(C(=O)Nc2ccc(F)cc2)CC1` gave CXCR6 block 2, APJ antagonist -7, EBI2 block 15, HTR2A ag 4, APJ agonist 0 and CCR6 antag 11.
CCN1CCN(C(CNS(=O)(=O)c2ccc(OC)cc2)c2cccnc2)CC1 (configuration not stated) was read as CXCR6 block 3, APJ antagonist 0, EBI2 block 2, HTR2A ag 15*, APJ agonist 0, CCR6 antag 13, OPRM1 ag -1 and m5-HT2A ag conf -5.
Cc1cc([N+](=O)[O-])cc2ncccc12 was read as CXCR6 block -3, APJ antagonist -29, EBI2 block -9, HTR2A ag -2, APJ agonist 1 and CCR6 antag -2.
For NC1=C(Cl)C(=O)c2ccccc2C1=O the results were CXCR6 block -13, EBI2 block -27, HTR2A ag 17*, CCR6 antag -3, OPRM1 ag 0 and m5-HT2A ag conf -3.

Source: PubChem BioAssay (several laboratories)
